The results in this text go back to ChEMBL document CHEMBL1140959, “Inhibition of PDGFR tyrosine kinase activity by a series of novel N-(3-(4-(pyridin-3-yl)-1H-imidazol-2-ylamino)phenyl)amides: a SAR study on the bioisosterism of pyrimidine and imidazole” (Eur J Med Chem, 2008).

The target of experiment [1] is Platelet-derived growth factor receptor (Mus musculus) (UniProt P05622+P26618). Put plainly: Inhibition of PDGFR autophosphorylation in mouse Swiss 3T3 fibroblast up to 10 ug/ml by immunoblotting. In outline:
(§1)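 PDGFR autophosphorylation in Swiss 3T3 cells was assayed by a previously described method. IC50 was fitted to a six-concentration curve, with duplicate or triplicate determinations.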
For orientation: A western blot detects proteins with antibodies after separation by electrophoresis.

The target in experiment [2] is Receptor-type tyrosine-protein kinase FLT3 (Homo sapiens) (UniProt P36888). The experiment in a line: Inhibition of FLT3 autophosphorylation in human EOL1 cells up to 10 ug/ml by immunoblotting. The class given is cell-based.
Experiment [3] addresses Platelet-derived growth factor receptor (Mus musculus, UniProt P05622+P26618). Put plainly: Inhibition of PDGFR autophosphorylation in mouse Swiss 3T3 fibroblast by immunoblotting. In outline: as §1
The test system of experiment [4] is FLT3 (Homo sapiens). The experiment in a line: Inhibition of FLT3 autophosphorylation in human EOL-1 cells up to 10 ug/ml by immunoblotting.

Active and inactive are the calls of the source. The rule behind the calls is not given here.

Chain of Receptor-type tyrosine-protein kinase FLT3 (Homo sapiens) (P36888 whole entry): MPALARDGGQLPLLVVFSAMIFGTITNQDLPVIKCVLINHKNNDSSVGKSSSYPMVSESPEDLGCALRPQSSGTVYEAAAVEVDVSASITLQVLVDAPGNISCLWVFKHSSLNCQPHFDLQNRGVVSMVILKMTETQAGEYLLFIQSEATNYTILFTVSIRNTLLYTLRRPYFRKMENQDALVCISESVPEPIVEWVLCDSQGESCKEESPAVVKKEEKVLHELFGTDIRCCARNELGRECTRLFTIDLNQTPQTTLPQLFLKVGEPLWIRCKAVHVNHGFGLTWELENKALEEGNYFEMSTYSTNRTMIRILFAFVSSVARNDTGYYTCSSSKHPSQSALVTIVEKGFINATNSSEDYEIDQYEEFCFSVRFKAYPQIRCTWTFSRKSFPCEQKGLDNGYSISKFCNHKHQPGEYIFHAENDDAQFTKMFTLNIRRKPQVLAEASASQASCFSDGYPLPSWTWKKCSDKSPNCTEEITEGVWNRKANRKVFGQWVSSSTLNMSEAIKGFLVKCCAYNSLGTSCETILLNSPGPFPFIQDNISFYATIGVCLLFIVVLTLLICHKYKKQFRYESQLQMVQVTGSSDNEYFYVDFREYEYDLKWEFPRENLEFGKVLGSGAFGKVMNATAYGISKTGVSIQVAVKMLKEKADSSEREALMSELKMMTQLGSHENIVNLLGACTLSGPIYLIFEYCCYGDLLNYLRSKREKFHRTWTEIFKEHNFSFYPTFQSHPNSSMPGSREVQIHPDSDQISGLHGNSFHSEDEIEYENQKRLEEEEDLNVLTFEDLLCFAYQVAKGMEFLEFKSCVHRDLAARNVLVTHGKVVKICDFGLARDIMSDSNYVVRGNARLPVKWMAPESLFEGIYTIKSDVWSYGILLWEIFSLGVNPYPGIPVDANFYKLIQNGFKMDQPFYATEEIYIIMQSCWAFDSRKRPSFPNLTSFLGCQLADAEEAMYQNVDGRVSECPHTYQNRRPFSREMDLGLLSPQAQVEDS

In the case of `Cc1ccc([N+](=O)[O-])cc1Nc1nc(-c2ccncc2)c[nH]1`, the result in experiment [1] and in experiment [2] was inactive.
What is called IC50 is the concentration that inhibits the measured activity by half. A lower IC50 goes with inhibition by little substance. Regarding `CN1CCN(Cc2ccc(C(=O)Nc3cccc(Nc4nc(-c5cccnc5)c[nH]4)c3)cc2)CC1`, the half-maximal inhibitory concentration (IC50) in experiment [3] came out at 6500 nM.
The same measure, in the same setting: under `CC(=O)Nc1ccc(C)c(Nc2nc(-c3cccnc3)c[nH]2)c1` stands 5900 nM.
`Cc1ccc(NC(=O)c2ccc(CN3CCN(C)CC3)cc2)cc1Nc1nc(-c2cccnc2)c[nH]1` showed an IC50 in experiment [3] of over 10000 nM. Moreover, the result in experiment [1] and in experiment [2] was inactive.
`Cc1ccc(N)cc1Nc1nc(-c2ccccc2)c[nH]1`: the outcome in experiment [1] and in experiment [2] was inactive.
As for `Cc1ccc([N+](=O)[O-])cc1Nc1nc(-c2ccccc2)c[nH]1`, the result in experiment [1] and in experiment [2] was inactive.
For the compound `COc1cc(C(=O)Nc2ccc(C)c(Nc3nc(-c4cccnc4)c[nH]3)c2)cc(OC)c1OC`, the IC50 in experiment [3] was over 10000 nM. The result in experiment [1] and in experiment [2] was inactive.
In turn, `Cc1ccc(NC(=O)c2ccc(CN3CCN(C)CC3)cc2)cc1Nc1nccc(-c2cccnc2)n1` [IMATINIB] yielded a concentration for half-maximal inhibition (IC50) in experiment [3] of 300 nM.
As to `CCc1ccc([N+](=O)[O-])cc1Nc1nc(-c2cccnc2)c[nH]1`, the result in experiment [1] and in experiment [2] was inactive.
The compound `COc1ccc(C(=O)Nc2ccc(C)c(Nc3nc(-c4cccnc4)c[nH]3)c2)cc1` registered an IC50 in experiment [3] of over 30000 nM. The outcome in experiment [1] and in experiment [2] was inactive.
Consider `Cc1cccc(C(=O)Nc2ccc(C)c(Nc3nc(-c4cccnc4)c[nH]3)c2)c1`, for which the IC50 in experiment [3] stood at 2200 nM.
As to `CCc1ccc(N)cc1Nc1nc(-c2cccnc2)c[nH]1`, the outcome in experiment [1] and in experiment [2] was inactive.
Regarding `Cc1ccc(NC(=O)c2ccccc2C)cc1Nc1nc(-c2cccnc2)c[nH]1`, in experiment [3], inhibition was half-maximal at 600 nM (IC50).
In experiment [3], `Cc1ccc(NC(=O)c2ccncc2)cc1Nc1nc(-c2cccnc2)c[nH]1` showed an IC50 of 1800 nM. Also, the result in experiment [2] and in experiment [4] was inactive.
Regarding `Cc1ccc(NC(=O)c2ccccc2)cc1Nc1nc(-c2ccccc2)c[nH]1`, the IC50 in experiment [3] came out at 7100 nM.
In turn, `Cc1ccc(NC(=O)c2ccc([N+](=O)[O-])cc2)cc1Nc1nc(-c2cccnc2)c[nH]1` had a half-inhibitory concentration (IC50) in experiment [3] of over 30000 nM. Further, the outcome in experiment [1] and in experiment [2] was inactive.
In experiment [3], `CCc1ccc(NC(=O)c2cccc(C)c2)cc1Nc1nc(-c2cccnc2)c[nH]1` gave a half-inhibitory concentration (IC50) of 300 nM.
Same read-out and setting: under `Cc1ccc(NC(=O)c2ccc(CN3CCN(C)CC3)cc2)cc1Nc1nc(-c2ccncc2)c[nH]1` stands over 10000 nM; under `Cc1ccccc1C(=O)Nc1cccc(Nc2nc(-c3cccnc3)c[nH]2)c1`, 600 nM.
The compound `CCc1ccc(NC(=O)c2ccccc2)cc1Nc1nc(-c2cccnc2)c[nH]1` came in with a 50% inhibitory concentration (IC50) in experiment [3] of 4700 nM.
Same read-out and setting: under `Cc1ccc(NC(=O)c2ccccc2)cc1Nc1nc(-c2ccncc2)c[nH]1` stands over 10000 nM; under `CC(=O)Nc1ccc(C)c(Nc2nc(-c3ccccc3)c[nH]2)c1`, over 30000 nM; under `Cc1ccc(C(=O)Nc2cccc(Nc3nc(-c4cccnc4)c[nH]3)c2)cc1`, 200 nM.
`Cc1ccc(NC(=O)c2ccc(N)cc2)cc1Nc1nc(-c2cccnc2)c[nH]1` displayed an IC50 in experiment [3] of over 30000 nM. Moreover, the outcome in experiment [1] and in experiment [2] was inactive.
Compound `Cc1ccc(NC(=O)c2ccc(Cl)cc2)cc1Nc1nc(-c2cccnc2)c[nH]1` showed an IC50 in experiment [3] of 400 nM. The outcome in experiment [2] and in experiment [4] was inactive.
`Cc1ccc(NC(=O)c2ccccc2)cc1Nc1nc(-c2cccnc2)c[nH]1` had a half-inhibitory concentration (IC50) in experiment [3] of 300 nM. Also, the outcome in experiment [2] and in experiment [4] was inactive.
Take `Nc1cccc(Nc2nc(-c3cccnc3)c[nH]2)c1`: the result in experiment [1] and in experiment [2] was inactive.
On to `CCc1ccc(NC(=O)c2ccccc2C)cc1Nc1nc(-c2cccnc2)c[nH]1`, for which, in experiment [3], 1600 nM corresponded to half-maximal inhibition (IC50).
`CCc1ccc(NC(=O)c2ccc(C)cc2)cc1Nc1nc(-c2cccnc2)c[nH]1` displayed an IC50 in experiment [3] of 6500 nM.
In the case of `Cc1ccc(NC(=O)c2ccc(CN3CCN(C)CC3)cc2)cc1Nc1nc(-c2ccccc2)c[nH]1`, the IC50 in experiment [3] is over 10000 nM.
In the case of `Cc1cccc(C(=O)Nc2cccc(Nc3nc(-c4cccnc4)c[nH]3)c2)c1`, half-maximal inhibition in experiment [3] (IC50) was put at 300 nM.
The same measure, in the same setting: next, `Cc1ccc(NC(=O)c2ccccc2)cc1Nc1nccc(-c2cccnc2)n1`: 100 nM.
As to `Cc1ccc(C(=O)Nc2ccc(C)c(Nc3nc(-c4cccnc4)c[nH]3)c2)cc1`, in experiment [3], half-maximal inhibition (IC50) was put at 200 nM. Besides, the result in experiment [2] and in experiment [4] was inactive.
Take `O=[N+]([O-])c1cccc(Nc2nc(-c3cccnc3)c[nH]2)c1`: the outcome in experiment [1] and in experiment [2] was inactive.
On to `Cc1ccc([N+](=O)[O-])cc1Nc1nc(-c2cccnc2)c[nH]1`, for which the outcome in experiment [1] and in experiment [2] was inactive.
With `Cc1ccc(N)cc1Nc1nc(-c2ccncc2)c[nH]1`, the result in experiment [1] and in experiment [2] was inactive.
For the compound `Cc1ccc(N)cc1Nc1nc(-c2cccnc2)c[nH]1`, the outcome in experiment [1] and in experiment [2] was inactive.
Regarding `CCCCCCCCCCc1ccc(C(=O)Nc2ccc(C)c(Nc3nc(-c4cccnc4)c[nH]3)c2)cc1`, in experiment [3], the IC50 is over 10000 nM. For the same compound, the outcome in experiment [1] and in experiment [2] was inactive.
`CC(=O)Nc1ccc(C)c(Nc2nccc(-c3cccnc3)n2)c1` registered an IC50 in experiment [3] of 50000 nM.
